Experimental data from the EternaBench riboswitch data.

Tested on: MS2 coat protein
Test: apparent Kd, MS2 coat protein; higher = weaker binding; RNA-MaP array; FMN 200 µM where present
Procedure, shortened: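 Green signal was scaled to red-channel RNA signal and control-cluster median Fmax, and the apparent Kd was taken as the median of filtered per-cluster binding-curve fits. The binding series used SNAP-549-labelled MS2 coat protein from 0.7 or 1.5 nM, doubling to 3 µM, on designs transcribed by stalled E. coli RNA polymerase on Illumina sequencing-chip clusters. Each series ran without and then with constant ligand in 100 mM Tris-HCl pH 7.5, 80 mM KCl, 4 mM MgCl2, BSA, DTT, yeast tRNA and Tween-20.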

[1] = designed as: OFF switch for flavin mononucleotide, no ligand
[2] = ligand present: flavin mononucleotide, designed as: OFF switch for flavin mononucleotide
[3] = designed as: ON switch for flavin mononucleotide, no ligand
[4] = ligand present: flavin mononucleotide, designed as: ON switch for flavin mononucleotide

Sequence | apparent Kd [1] [µM] | apparent Kd [2] [µM] | apparent Kd [3] [µM] | apparent Kd [4] [µM]
CUCAUGUAAGGAUAUCUACGCGCUAAGGUGCGUCUAUCACAAGAGAAGGUACAUGAGGAUCACCCAUGUAAAGA | 0.103 | 0.127 |  | 
AAAAAGUAAGGAUAUCGGCGGCGGCGGAGGCGGCGGCGGCUCGAGAAGGUACAUGAGGAUCACCCAUGUAAAAA | 0.0293 | 0.0153 |  | 
GGGCUCGGAGGAUAUACAAUUCUGGGCUGAAAGGCUCGGGUACAUGAGGAUCACCCAUGUAGAAGGUCGGGUCU | 0.0159 | 0.0159 |  | 
GUAUGAGCGAUAGGAUAUACUGAGAUUGAAUGGGUAGAAGGAUCUCUUGUGGGAAAGACAUGAGGAUCACCCAUGUCACGGACC |  |  | 0.186 | 0.1
CACGGAUAGUAGAAGGGUGACAUGAGGAUCACCCAUGUACACAUGCGUAUUAAAGUAUGUGAUACACAGGAUAUACUAUCCGUG |  |  | 0.0763 | 0.321
AAGCCCUGAGGAUAUCCCAACUCGCACAUGAGGAUCACCCAUGUUCUUCUCUGGGUUUCGGGAGAAGGCAGGCCUC | 0.0965 | 0.0438 |  | 
AAAAAGGGAGGAUAUACAUGAGGAUCACCCAUGUAGCAGACGAAAAAGAGUCUGUAAUGUAGAAGGCCCAAAAA | 0.0171 | 0.0527 |  | 
GAAUAGGACAGAGGAUAUACGUGCUAGAGAUACUAGCAAAAUUUCCUCACAUGAGGAUCACCCAUGUAGAAGGCUGUCCUAUCG | 0.0185 | 0.394 |  | 
AGGCGGGUAGGAUAUAUUUUCGUCAACAUGAGGAUCACCCAUGUGUCCUGAAGUGAUAUCAUAGAAGGGCCCAGCU | 0.0254 | 0.0338 |  | 
AAAAAACAUGAGGAUCACCCAUGUCAAAAGACAUGAGGAUAUGUACAGACUUCGGUCUGUACAGAAGGCAUGUAAA |  |  | 0.321 | 0.0308
UGUUGUAUUACAGGAUAUCUAUUAGUUAUAUUUAGAGAAGGGUAUUCACAUGAGGAUCACCCAUGUAUAUACGAGGAAGUUGUG |  |  | 0.0546 | 0.0619
AUGCUUAUCGAAGGAUAUGGUUACAUGAGGAUCACCCAUGUUAUGCUUGGUUACUUGUUUAGUUUCCAGAAGGUCGAUUAGUUG | 0.071 | 0.172 |  | 
GGCUGCGUUGUGAAGGAUAUCCGCGUCUGGACAUGAGGAUCACCCAUGUAUGCUUGGAUCAUGCCGGAGAAGGUCACGAAUGAUU |  |  | 0.0343 | 0.017
GAUCAAAACACUCCUUACACUACAUGAGGAUCACCCAUGUAGCAGGAUAUCAUUGCUCCUCGCUGUGAGAAGGGCUACGGGCGG | 0.00892 | 0.0156 |  | 
CCUCCACAUGAGGAUCACCCAUGUCAGGAUAUCGUGUGUUUUUUUUCGGUCUUGCGUGCGAGAAGGGACGUCUU | 0.0356 | 0.0394 |  | 
ACAAGAUCAGGAUAUACAUGAGGAUCACCCAUGUUAAUCCAAAAGGGACUUUCUUUAUGUAGAAGGGAUCUUGU | 0.0312 | 0.0855 |  | 
AGGAGAAAUGUAGGAUAUGUAUAUAUAUAUGGGCAAAGCGCAUAUAUAUAUACAGAAGGACAUGAGGAUCACCCAUGUUUCCCU | 0.0114 | 0.0135 |  | 
GGAUGACAAAGUCAUCCAAAUCGAACAUGAGGAUCACCCAUGUAGGAUAUGGUACUCAAAGAGUACCAGAAGGACAUGUGCUUU | 0.04 | 0.191 |  | 
GAAUAGCGAGGAUAUGCAAUGAAGAUAGUACGAUAUGGCUGACAUGAGGAUCACCCAUGUAGAAGGCGCUGAUC | 0.0448 | 0.04 |  | 
UGUUGUAUUACAGGAUAUCUAGUAUGUUUAUUUAGAGAAGGGUAUUCACAUGAGGAUCACCCAUGUAUAUACGAGGAAGUUGUG |  |  | 0.0391 | 0.0425
AAAACUCGAGGAUAUGCAAAAUGAUUGCGAAAGCAAUCAAAACAUGAGGAUCACCCAUGUAGAAGGCGAGAAAA | 0.0237 | 0.0154 |  | 
AAGUAGAUCCGAGGAUAUACAUAGCGGAAACGCAACAUGAGGAUCACCCAUGUAGAAGGCGGAUCUACAGGUACUAAAGUACCA | 0.00777 | 0.0135 |  | 
GGGUACAUCGGAGGAUAUCAUGUAAAUACAUGAGGAUCACCCAUGUCGAUGGAGACAUCGGAUAUUGAGAAGGCCGAUGUACCG |  |  | 0.0187 | 0.00546
GUAUCUUAUGAGAAGGCGAUCAUGAAACAUGAUCGAGGAUAUCAUGUAAACAUGAGGAUCACCCAUGUAUGGGUAUUAUGGUAU |  |  | 0.095 | 0.0802
UUGGACGUCGUAGGAUAUGUAGGAUAUUCCUACAUGAGGAUCACCCAUGUUGACAUGGAAGACGGACAGAAGGACGAUGUCCAU |  |  | 0.49 | 0.0128
GGAUGAUUAACAGGAUAUCAUUUGUAAAUUGGUUGAGAAGGGUUAAUGAUUUAAACGACCUGUUACAUGAGGAUCACCCAUGUU |  |  | 0.0643 | 0.0382
CUGAUGUGAGGAUAUCUACGCCAUGUCUUUGACAUGGCGCAAGAGAAGGCACAUGAGGAUCACCCAUGUUCUUC | 0.0629 | 0.723 |  | 
UGGUACUAGGGAGGAUAUGGGAACAUACAUGAGGAUCACCCAUGUUUAAGAAUGCCGAGAGGCAACUAGAAGGCCCUAGUACCU |  |  | 0.0157 | 0.00496

Sequence | apparent Kd [1] [µM] | apparent Kd [2] [µM] | apparent Kd [3] [µM] | apparent Kd [4] [µM]
AAAAAACAUGAGGAUCACCCAUGUGAGGAUAUCUGUAUCCAAAAGGAAGUGUAGGAUCGGAGAAGGCACUAGGA | 0.0539 | 0.0832 |  | 
GUGACCCAUUAACAGUUACCACAUGAGGAUCACCCAUGUGCGAAGGAUAUAGACUGCUAUGCGUGCUAGAAGGUCGCGCGUGGC | 0.00632 | 0.00663 |  | 
GUUAUUUAUGUAGGAUAUGCGAGGCGAGCCUGAGCAGAAGGACAUGAGGAUCACCCAUGUAUUGCGGUUUAUGUUCAGAUCGCU | 0.0153 | 0.019 |  | 
AACCAACAUGAGGAUCACCCAUGUCAACCCAAGCGAGGAUAUCGGAGAAUAACAAUGGGACGAGAAGGCGCGACCU |  |  | 0.0729 | 0.0478
UAUAUACAUGAGGAUCACCCAUGUCAGGAUAUGCGCCGAUUAUAUACAUAAGAUCGGUGCAGAAGGGACACUAA | 0.0355 | 0.0672 |  | 
AAACAUGUCCGAGGAUAUCUGGAAACAAUUCCAAGAGAAGGCGGACAUGAGGAUCACCCAUGUCUCUCCUCAUCAAAUCCAAGU | 0.0112 | 0.0671 |  | 
CCCAUGUUAGGAUAUAUGGAAGGGCGGACGGGCGCCCUUAGGUAGAAGGAACAUGAGGAUCACCCAUGUAAUAA | 0.171 | 0.161 |  | 
ACAAGUUCACAUGAGGAUCACCCAUGUGGUCGCUAAUAUACCAGAAGGGUGGGUCCUAAUGAUGUACAGGAUAUGGAGUAGGCG |  |  | 0.198 | 0.0817
GGUACCAUCGCAGGAUAUGCUUUCCUUUGGGAAGCAGAAGGGUGUAACAUGAGGAUCACCCAUGUGGUGCCAGGGCGUGAGCCU |  |  | 0.862 | 0.0487
UGAAAUAGAGGAUAUACAUGAGGAUCACCCAUGUGAUCCUCCGGAGUAGGCCGUUUAUGUAGAAGGCUGAUGAA | 0.0489 | 0.0483 |  | 
UUGGACGUCGUAGGAUAUGUAGGAUAUUCCUACAUGAGGAUCACCCAUGUUGACAUCGAAGAAGGACAGAAGGACGAUGUCCAU |  |  | 0.088 | 0.00529
GGCGGUCGGGAGGAUAUUCGGGCUGUUUGGCUUGGAGAAGGCUCGACAUGAGGAUCACCCAUGUUGGUGUUUCC | 0.561 | 0.103 |  | 
UGUCGGCGCAGAGGAUAUUACAUGAGGAUCACCCAUGUAUGAACCAAUAGCUGGAAACAGCAAUGUAAGAAGGCUGCUCCGACA | 0.0125 | 0.154 |  | 
UAUAUGUGAGGAUAUCAGGUGUGCUAGCGUACUGGUACAUCUGAGAAGGCACAUGAGGAUCACCCAUGUUUCUU | 0.0263 | 0.088 |  | 
GUCAGCUCGUGAGGAUAUACAACGCUGCUUCGGCAGUGUAUUAAGAUCACAUGAGGAUCACCCAUGUAGAAGGCACGAGCUGAU | 0.0151 | 0.284 |  | 
AUCAGCUCGUCAGGAUAUACGUCAAUGCGUCAGCAGUGUGGUAAGAUCACAUGAGGAUCACCCAUGUAGAAGGGACGAGCUGAU | 0.125 | 0.572 |  | 
GCAAGAAUAGGAUAUACACCGUGUCAGCUUCUAUACAUCGCACAUGAGGAUCACCCAUGUAGAAGGGUUCUCUG | 0.236 | 0.217 |  | 
GCUGUCGCAUGAGGAUAUGGUCAGCUUUGCUGACCAGAAGGCAUGUCAAUAGACAUGAGGAUCACCCAUGUAGUUUGGGCGGCU |  |  | 0.985 | 0.0992
CAAUGGGCGGUAGGAUAUCCGGUGUUUGGCAAAGGAGAAGGACUCACCAUACAUGAGGAUCACCCAUGUGAAGCGGGUCCUCAA | 0.00848 | 0.0101 |  | 
UGGUACUUCGGAGGAUAUCAUGUAGAUACAUGAGGAUCACCCAUGUCGUACGAGAGUACGGAGAUUGAGAAGGCCGAAGUACCU |  |  | 0.0312 | 0.016
UGGUACUAGGGAGGAUAUGGGAAGAUACAUGAGGAUCACCCAUGUUUAAGAAUCCCGAGAGGCAACUAGAAGGCCCUAGUACCU |  |  | 0.00808 | 0.00696
CCAUAAAAGAUCCAUUUUUACAACAUGAGGAUCACCCAUGUGCAGGAUAUCGUGAAAGUAAAAUACGAGAAGGGCAAGAACUGC | 0.106 | 0.13 |  | 
CCGGCUUAGUAGGAUAUCAGAGUCGAAAGACUCUGAGAAGGACUAACAUGAGGAUCACCCAUGUGUCCUACCGG | 0.0159 | 0.036 |  | 
CUUAGACAUGAGGAUCACCCAUGUGAGGAUAUGAUGCGAAUAAAGAAAGAAGAAAGCAUCAGAAGGCACAUAUG | 0.115 | 0.349 |  | 
AUGUACCUAGGAUAUACAUGAGGAUCACCCAUGUUAACUUUGCAAUCAAGUUAAUAUUGUAGAAGGAGGUGAAA | 0.0615 | 0.107 |  | 
GGAUAGGACAGAGGAUAUACGUGCUAGAGAUACUAGCAAAAUUUCCUCACAUGAGGAUCACCCAUGUAGAAGGCUGUUCUAUCG | 0.0146 | 0.473 |  | 
GCAUAUCAGGGAGGAUAUGACAUGAGGAUCACCCAUGUAAUUAUGGCUCUGUCAGAAGGCCCAUCGUCACUAUAGCGACGAGAA | 0.587 | 0.0169 |  | 
